Compound activity from PubChem BioAssay.
M4 PAM: human M4 muscarinic receptor positive allosteric modulators, primary screen, CHO-K1 cells, Fluo-8 calcium fluorescence; CHO-K1 hM4/Gqi5, ACh EC20; 0% = ACh EC20, 100% = maximal ACh; activation, % at 3 µM; Muscarinic acetylcholine receptor M4 (Homo sapiens), P08173; AID 624126, 2012; hit rate 0.4% among 360,000;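 active means activation above its plate's cutoff, the mean activation of sample wells plus 3 SD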
M5 PAM: human M5 muscarinic receptor positive allosteric modulators, primary screen, CHO-K1 cells, Fluo-8 calcium fluorescence; Muscarinic acetylcholine receptor M5 (Homo sapiens), P08912; CHO-K1 hM5, ACh EC20 PAM; 0% = ACh EC20, 100% = ACh EC100; activation, % at 3 µM; hit rate 0.3% among 360,000; AID 624038, 2012;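 active means activation above the run cutoff, the mean activation of all test compounds plus 3 SD, cut at about 18% in these data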
Target sequence (P08912 whole entry, looked up): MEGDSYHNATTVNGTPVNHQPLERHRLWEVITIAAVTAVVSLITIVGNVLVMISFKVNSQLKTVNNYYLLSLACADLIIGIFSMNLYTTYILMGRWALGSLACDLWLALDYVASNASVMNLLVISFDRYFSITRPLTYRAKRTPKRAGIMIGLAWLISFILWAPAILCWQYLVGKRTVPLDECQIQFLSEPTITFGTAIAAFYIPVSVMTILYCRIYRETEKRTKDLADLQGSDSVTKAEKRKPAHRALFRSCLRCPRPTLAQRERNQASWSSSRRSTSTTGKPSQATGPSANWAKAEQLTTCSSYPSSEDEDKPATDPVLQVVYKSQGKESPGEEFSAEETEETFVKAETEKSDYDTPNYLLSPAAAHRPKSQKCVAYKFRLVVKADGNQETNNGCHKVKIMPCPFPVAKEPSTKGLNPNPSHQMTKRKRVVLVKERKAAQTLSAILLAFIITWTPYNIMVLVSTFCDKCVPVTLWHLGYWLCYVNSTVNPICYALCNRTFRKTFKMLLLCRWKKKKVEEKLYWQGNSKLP
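Probe or stimulus: acetylcholine, EC20 level; Assay system: human M5 receptor in CHO-K1 cells; Schedule: compound preincubation 140 s before EC20 acetylcholine addition; Technique: intracellular calcium via Fluo-8 fluorescence; Dosing: single-point, 3 µM nominal; Read-out basis: percent activation from peak-over-basal fluorescence ratio, scaled EC20-to-EC100 acetylcholine; Repeats: one well per compound, no replicates.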
CHRM4 agonist: human M4 muscarinic receptor agonists, primary screen, CHO-K1 cells, Fluo-8 calcium fluorescence; hit rate 0.14% among 360,000; activation, % at 3 µM; CHO-K1 hM4/Gqi5; vehicle 0%, full acetylcholine response 100%;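 active means activation above the run mean over all test wells plus 3 SD, cut at about 32% in these data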;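 further: peak over basal fluorescence ratio per well then scaled between controls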
M5 ag: human M5 muscarinic receptor agonists, primary screen, CHO-K1 cells, Fluo-8 calcium fluorescence | Muscarinic acetylcholine receptor M5 (Homo sapiens), P08912 | CHO-K1 hM5 cells; 0% DMSO wells, 100% maximal acetylcholine response | activation, % at 3 µM | hit rate 0.19% among 360,000;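 active means activation above the run's mean over test compounds plus 3 SD, cut at about 23% in these data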;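 further: signal is peak over basal fluorescence ratio across the kinetic read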
CHRM5 antagonist: human M5 muscarinic receptor antagonists, primary screen, CHO cells, Fluo-8 calcium fluorescence; Muscarinic acetylcholine receptor M5 (Homo sapiens), P08912; CHO-hM5 cells, ACh EC80; inhibition, % at 3 µM; hit rate 0.59% among 360,000;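 active means inhibition above a per-plate cutoff, the mean of that plate's test compounds plus 3 SD, cut at about 27% in these data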
M4 antag: human M4 muscarinic receptor antagonists, primary screen, CHO cells, Fluo-8 calcium fluorescence; Muscarinic acetylcholine receptor M4 (Homo sapiens), P08173; CHO-hM4 cells, ACh EC80; inhibition, % at 3 µM; hit rate 0.73% among 360,000; AID 624125, 2012;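 active means inhibition above its plate's cutoff, the mean inhibition of sample wells plus 3 SD, cut at about 27% in these data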
Numbers stand for hits; 0 = inactive. Compounds with a hit are over-represented: about 1.8% of the library has one in this group of screens.

SMILES	M4 PAM	M5 PAM	CHRM4 agonist	M5 ag	CHRM5 antagonist	M4 antag
CS(=O)(=O)N1CCCC(c2nc(-c3ccc(S(=O)(=O)NCc4ccccc4)cc3)no2)C1 (stereo unspecified)	0	0	0	0	28.7	33.4
COCCCNC(=O)CC1C[C@H](C(=O)N2CCOCC2)[C@@]2(CCC3CCCC3)c3[nH]c4ccc(OC)cc4c3CCN2C1=O (stereo partly specified)	0	0	0	0	0	0
Cc1ccc(C(C)C)c(OCCN)c1	0	0	0	0	0	0
COC(=O)c1ccc(COC(=O)CNC(=O)c2cccs2)cc1	0	0	0	0	0	0
COc1ccc(C(C(=O)Nc2ccc(F)cc2)N2CCN(c3cccc(C(F)(F)F)n3)CC2)cc1 (stereo unspecified)	0	0	0	0	0	0
CC1(C)O[C@@H]2C[C@H]3[C@@H]4C[C@H](F)C5=CC(=O)C=C[C@]5(C)[C@@]4(F)[C@@H](O)C[C@]3(C)[C@]2(C(=O)CO)O1	0	0	0	0	0	0
Cc1ccc(S(=O)(=O)c2nnn3c2nc(NCCCN2CCCC2=O)c2ccccc23)cc1C	0	0	0	0	0	0
COc1cccc(C(C(=O)NC2CCCC2)N(C(=O)c2ccco2)C2CC2)c1OC (stereo unspecified)	0	0	0	0	0	0
CC1(C)C(=O)OC(c2ccccc2)C2(CCCC2)C1=O (stereo unspecified)	0	0	0	0	0	0
CCOC(=O)C1=C(C)N(CC(C)C)C(=O)C1	22.2	0	0	0	0	0
Cc1ccc2c(C(=O)CN3CCOCC3)c(C)[nH]c2c1	0	24.5	0	0	0	0
NN=C1c2ccccc2C(=O)C1C(=O)C(c1ccccc1)c1ccccc1 (stereo unspecified)	0	0	0	56.5	37.8	0
CCOC(=O)CSc1ccc(C(=O)NCCCN2CCOCC2)cc1[N+](=O)[O-]	0	0	0	0	0	27
CCN(CC#CCC(O)(c1ccccc1)c1ccccc1)C(C)C	0	0	0	0	0	31
O=C(NNc1ccc([N+](=O)[O-])cc1)c1ccccc1Cl	0	0	0	0	0	0
Cc1ccc(S(=O)(=O)N(C)C[C@H]2OCc3cnnn3CCCC(=O)N([C@@H](C)CO)C[C@H]2C)cc1	0	0	0	0	0	0
O=[N+]([O-])c1cccc(COc2ccc(CN3CCCC3)cc2)c1	0	0	0	0	0	28.4
COc1ccc(OC)c(S(=O)(=O)N2CCCC(C)C2)c1 (stereo unspecified)	28	0	0	0	0	0
Nc1ccccc1-c1nnc2n1CCCCC2	0	0	0	0	0	0
COc1ccc(C(NC(=O)C2CCN(Cc3ccc(Oc4ccccc4)cc3)CC2)c2ccccc2C)cn1 (stereo unspecified)	0	0	0	0	0	0
CNc1nc(NCCOc2ccccc2)c2sccc2n1	0	0	0	0	0	0
CC(=O)NCCc1ccc(C(=O)COC(=O)C2CCCCC2)cc1	0	0	0	0	0	0
CCc1ccc2[nH]c(=O)c(C(c3nnnn3Cc3ccc(OC)cc3)N3CCOCC3)cc2c1 (stereo unspecified)	39	0	0	0	0	0
COc1ccc(C(=O)/C=C2\Sc3ccccc3N2C)cc1	0	0	0	0	0	0
O=C(c1cccc(S(=O)(=O)N2CCCCC2)c1)N1CCN(c2ccccc2)CC1	0	0	0	0	0	0
SMILES	M4 PAM	M5 PAM	CHRM4 agonist	M5 ag	CHRM5 antagonist	M4 antag
COc1ccc(Nc2c(C3CC3)nc3nc(C)cc(C)n23)cc1	28.1	0	0	0	0	0
COc1ccc(N(CC(=O)NC2CC3CCC2C3)S(=O)(=O)c2ccccc2)cc1Cl (stereo unspecified)	0	0	0	0	0	0
Cc1ccc(C)c(NS(=O)(=O)c2c(C)nn(C)c2C)c1	0	0	0	0	0	0
CN(Cc1ccccc1)c1nc2c(c(=O)n(C)c(=O)n2C)n1CCCc1ccccc1	0	0	0	0	0	27
Cn1cc(Cl)c(C(=O)Nc2nccs2)n1	0	0	0	0	0	0
CN(C)c1ccc(/C=C(\C#N)C(=O)c2ccccc2)cc1	0	0	70	63	40	37
COc1ccccc1NC(=O)C(C)OC(=O)CCNS(=O)(=O)c1cccc(C(F)(F)F)c1 (stereo unspecified)	0	0	0	0	0	0
c1ccc2c(Nc3ccc4c(c3)OCCO4)c3c(nc2c1)CCCC3	0	0	0	0	43.7	0
Cc1cc(C)nc(/N=C(\N)Nc2cccc(OCc3ccccc3)c2)n1	0	0	81	39	29	68
CC12CCC(=O)C=C1CCC1C2CCC2(C)C(c3csc(N)n3)CCC12 (stereo unspecified)	0	0	0	0	0	47
C=C1C2=C(C(=O)N1OC)[C@@H](O)[C@@](C)(O)[C@@H](CCCCC)O2	21.6	0	0	0	0	0
O=C(NN1C(=O)C2C(c3ccccc3)C=CC(c3ccccc3)C2C1=O)c1cccc(Br)c1 (stereo unspecified)	0	0	0	0	37	0
O=C(N/N=C\c1cn(-c2ccccc2)nc1-c1ccccc1)c1ccc(Br)o1	0	0	0	0	0	27
CCCCCn1c(CNC(=O)CCC)nc2ccccc21	0	0	0	0	0	0
CCc1c(C2(O)CCCCC2)[nH]c2cc(C(F)(F)F)ccc12	0	0	0	0	0	42
O=C1N[C@@H](Cc2c[nH]c3ccccc23)COC(=O)[C@@H](Cc2ccc(F)cc2)CC/C=C/C[C@@H]1CC(=O)N(CCO)Cc1ccccc1	0	0	0	0	0	0
CCOC(=O)C(=CN=C(N)Nc1nc2ccccc2o1)C(=O)OCC	20.5	0	0	0	0	0
CC(=O)N[C@H]1[C@H]([C@H](O)[C@H](O)CO)O[C@](O)(C(=O)O)C[C@@H]1O	0	0	0	0	0	0
COc1ccc(C/C(C)=N/NC(=O)c2cccnc2)cc1	33	19	0	0	0	0
CC1Sc2ccc(C(=O)OCc3ccccc3Cl)cc2NC1=O (stereo unspecified)	0	0	0	0	0	0
CCS(=O)(=O)C1=NSC2=NC(=O)/C(=C\c3ccc(OS(=O)(=O)c4ccccc4)c(OC)c3)C(=N)N21	0	28.6	0	0	0	0
COc1ccc2nc(SCC(=O)Nc3ccc(S(=O)(=O)Nc4nccc(C)n4)cc3)[nH]c2c1	0	0	0	0	0	34.8
COc1ccc(S(=O)(=O)N(C)C[C@@H]2Oc3cc(Br)ccc3S(=O)(=O)N([C@H](C)CO)C[C@@H]2C)cc1	0	0	0	0	0	0
Cc1ccc(OCCNC(=O)C(=O)NCc2ccco2)cc1	0	0	0	0	0	27
CCOC(=O)c1c(-c2ccc(C)o2)csc1NC(=O)CN(C)CC(=O)Nc1ccc(C)cc1	0	0	0	0	0	31
